We go through nine compounds from ChEMBL document CHEMBL4190280, “Topological pattern for the search of new active drugs against methicillin resistant Staphylococcus aureus” (2017).

Test [1] relates to Staphylococcus aureus. As to the kind of experiment: Antibacterial activity against methicillin-resistant Staphylococcus aureus subsp. aureus Rosenbach 1884. The class given is functional. An outline of the steps:
(§1)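 In vitro testing against MRSA by standard techniques, following the Spanish Society of Clinical Microbiology and Infectious Diseases (SEIMC) recommended protocol. MIC and MBC were determined, with concentrations compared in double (twofold) dilution steps.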

In test [2] the test system is Staphylococcus aureus. As to the kind of experiment: Bactericidal activity against methicillin-resistant Staphylococcus aureus subsp. aureus Rosenbach 1884. The class given is functional. The method in brief:
as §1

Converted amounts (≈) assume the structure as drawn.

Consider `O=C(O)c1cn(C2CC2)c2cc(Cl)c(F)cc2c1=O`, for which it took 32 µg/mL (≈ 114 µM) to inhibit growth with Staphylococcus aureus [1] (MIC). For the same compound, the MBC – broadly, the smallest concentration meeting the test's criterion for killing – against Staphylococcus aureus [2] came to 512 µg/mL (≈ 1820 µM).

As to `O=C(O)c1cn(C2CC2)c2cc(F)c(F)cc2c1=O`, in the test with Staphylococcus aureus [1], it took 64 µg/mL (≈ 241 µM) to inhibit growth (MIC). Also, the MBC against Staphylococcus aureus [2] is greater than 512 µg/mL.

In the case of `COc1cc2c(cc1OC)CN(c1cc3c(cc1F)c(=O)c(C(=O)O)cn3C1CC1)CC2`, in the test with Staphylococcus aureus [1], the MIC (commonly the least concentration at which growth counts as inhibited) was 1 µg/mL (≈ 2.28 µM). The compound also had a minimum bactericidal concentration (MBC) against Staphylococcus aureus [2] of 128 µg/mL (≈ 292 µM).

The compound `CN(Cc1cccc2ccccc12)c1cc2c(cc1F)c(=O)c(C(=O)O)cn2C1CC1` displayed an MIC with Staphylococcus aureus [1] of 1 µg/mL (≈ 2.4 µM). In the test with Staphylococcus aureus [2], this compound registered an MBC of 128 µg/mL (≈ 307 µM).

The compound `Cc1nccn1-c1cc2c(cc1F)c(=O)c(C(=O)O)cn2C1CC1` yielded an MIC in the test on Staphylococcus aureus [1] of 32 µg/mL (≈ 97.8 µM). The MBC in the test on Staphylococcus aureus [2] is greater than 512 µg/mL.

`O=C(O)c1cn(C2CC2)c2cc(N3CCNCC3)c(F)cc2c1=O` [CIPROFLOXACIN] returned an MIC in the test on Staphylococcus aureus [1] of 0.5 µg/mL (≈ 1.51 µM). The compound also showed an MBC against Staphylococcus aureus [2] of 256 µg/mL (≈ 773 µM).

As to `CC1(C)[C@H](C(=O)O[C@H](C#N)c2cccc(Oc3ccccc3)c2)[C@@H]1/C=C(\Cl)C(F)(F)F` [GAMMA-CYHALOTHRIN], the MIC against Staphylococcus aureus [1] was greater than 512 µg/mL. This compound also came in with an MBC with Staphylococcus aureus [2] greater than 512 µg/mL.

The compound `Nc1nnc(-c2cccc(Cl)c2Cl)c(N)n1` [LAMOTRIGINE] showed an MIC in the test on Staphylococcus aureus [1] greater than 512 µg/mL. In addition, in the test on Staphylococcus aureus [2], the MBC is greater than 512 µg/mL.

In turn, `CO[C@@]12[C@H](COC(N)=O)C3=C(C(=O)C(C)=C(N)C3=O)N1C[C@@H]1N[C@@H]12` [MITOMYCIN] yielded an MIC in the test with Staphylococcus aureus [1] of 0.5 µg/mL (≈ 1.5 µM). In the test on Staphylococcus aureus [2], this compound displayed an MBC of 4 µg/mL (≈ 12 µM).
